Measured values reported in publication PMC8095719 (Science translational medicine, 2020).
Like-named read-outs stand apart in the source and are kept apart here. Each block holds one compound with its values, some of them ahead of it.

How the values were obtained:
Fmr1^−/y mice [1] = conditions: cited from earlier work
T514 of CRMP2 = test: Western blot of CRMP2 phosphorylation in dorsal hippocampus after in vivo dosing; parameters: species or system mouse; conditions: Fmr1^−/y mice, five days dosing
Fmr1^−/y mice [2] = conditions: chronic dietary treatment; cited from earlier work
GSK3 = conditions: lithium treatment in patients with bipolar disorder; cited from earlier work
[3] = test system: mouse hippocampal slices (CA1 fEPSP); conditions: previous studies; cited from earlier work
[4] = test system: T668 of amyloid precursor protein (APP); test: Western blot of APP phosphorylation in dorsal hippocampus after in vivo dosing; parameters: species or system mouse; conditions: Fmr1^−/y mice, five days
GSK3β [5] = conditions: cited from earlier work; for IC50: read-out: biochemical IC50 against GSK3β, reported values
[6] = test system: mouse hippocampal slices (CA1 fEPSP); test: NMDAR-dependent LTD and synaptic transmission in hippocampal slices; assay type: cell-based; conditions: for NMDAR-dependent LTD, acute application: wild-type hippocampal slices, 10 μM, LFS 900 pulses at 3 Hz
[7] = test system: layer 5 of the visual cortex slices; test: evoked and spontaneous spiking in visual cortex slices; assay type: cell-based, mouse; conditions: 10 μM
In short: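 Visual cortex slices (350 μm) came from P16–P21 male WT and Fmr1−/y mice, cut in ice-cold sucrose solution. Recovery was 30 min at 32°C, then 2.5 h at room temperature in modified aCSF. White matter was stimulated with 0.2 ms pulses every 30 s at 35–80 μA, with extracellular recording in layer 5. Recording ran 30 min in vehicle (60 trials), then 30 min with 10 μM compound from 50 mM DMSO stock. Analysis was two-way repeated-measures ANOVA with Bonferroni post hoc.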

Fmr1^−/y mice [8] = test: audiogenic seizure; assay type: in vivo, mouse; conditions: for AGS incidence, chronic dosing: 30 mg/kg ip daily for five days
In short: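 Male Fmr1−/y mice were housed on static racks to avoid auditory desensitisation. Doses were 30 mg/kg ip in 10% DMSO/45% PEG 400/45% saline. Acute: one injection 1–2 h before alarm exposure in a separate room. Chronic: four daily injections plus a fifth 1–2 h before testing. The mGluR5 antagonist comparator was given as three doses every 48 h. Incidence was compared by two-tailed Fisher's exact test.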

wild-type mice = test: MK-801–induced hyperlocomotion; assay type: in vivo, mouse; conditions: MK-801 0.3 mg/kg
β-catenin = test: Western blot of β-catenin in SH-SY5Y cultured cells; assay type: cell-based; conditions: 10 μM, 24 hours
[9] = test system: mouse hippocampal slices (CA1 fEPSP); test: mGluR-dependent LTD; assay type: cell-based; conditions: DHPG 100 μM, 5 min
mouse hippocampal slices = test: metabolic labeling of protein synthesis in hippocampal slices; assay type: cell-based
In short: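 Hippocampal slices (500 μm) came from male P28–P32 Fmr1−/y and WT littermates and were kept in oxygenated aCSF at 32.5°C. Compound was applied at 10 μM. Slices were labelled with [35S]Met/Cys for 30 min, then proteins were TCA-precipitated and counted by scintillation. Counts per minute per μg protein were normalised to the labelling aCSF and expressed as percent WT. Analysis was two-way ANOVA for genotype × treatment.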

GSK3β [10] = conditions: cited from earlier work; for EC50: read-out: cellular EC50 against GSK3β, HEK293 cells
[11] = plasma, CSF and brain pharmacokinetics in C57BL/6 mice; assay type: in vivo, mouse; conditions: 30 mg/kg ip; for brain entry after in vivo dosing: confirmed by hippocampal APP phosphorylation and LTD
In short: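 Male C57BL/6 mice received a single 30 mg/kg ip dose. Blood was taken into K2-EDTA from three mice per time point, and plasma was stored below −70°C. CSF and brain were sampled at 0.08, 0.5, 1, 2, 4, 8 and 24 h. Brains were rinsed in PBS pH 7.4 and homogenised in ice-cold PBS to three times brain weight before analysis.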

Fmr1^−/y mice [12] = conditions: 30 mg/kg ip chronic, over 48 hours
[13] = test system: CRMP2 phosphorylation (p-CRMP2); test: Western blot of CRMP2 phosphorylation in SH-SY5Y cultured cells; assay type: cell-based; conditions: 10 μM
GSK3α [14] = conditions: read-out: cellular EC50 against GSK3α; HEK293 cells; cited from earlier work
GSK3α [15] = conditions: read-out: biochemical IC50 against GSK3α; reported values; cited from earlier work
[16] = Fmr1^−/y visual cortical slices
[17] = wild-type visual cortical slices
[18] = Fmr1^−/y mice, 30 mg/kg ip, 1 hour before stimulus
[19] = Fmr1^−/y hippocampal slices, 10 μM

SMILES: [Cl-].[Li+] [lithium, lithium chloride]
AGS protection (Fmr1^−/y mice [1]): protect Fmr1^−/y mice from AGS
AGS, daily injections over 5 days (Fmr1^−/y mice [1]): effectively reduce AGS
phosphorylation of T514 of CRMP2 in hippocampus in vivo (T514 of CRMP2): not changed
rates of cerebral protein synthesis (Fmr1^−/y mice [2]): reduces elevated rates of cerebral protein synthesis
inhibition of total GSK3 protein (GSK3): < 75%
NMDAR-dependent LTD [3]: reliably inhibit LTD
APP phosphorylation (T668) in dorsal hippocampus ([4]; 60 mg/kg ip twice daily): reduced APP phosphorylation

brain entry after in vivo dosing [11]: successfully entered the brain
SMILES: CC[C@]1(c2ccccc2)C2=CNNC2=NC2=C1C(=O)CC(C)(C)C2 [BRD0705, (S)-4-ethyl-7,7-dimethyl-4-phenyl-1,2,4,6,7,8-hexahydro-5H-pyrazolo[3,4-b]quinolin-5-one]
NMDAR-dependent LTD, acute application [6]: blocked low-frequency stimulation–induced LTD
synaptic transmission ([6]; wild-type mice): no effect
number of evoked action potentials [7, 16]: significantly reduced the number of action potentials
number of spontaneous action potentials [7, 16]: significantly reduced the number of spontaneous action potentials
number of evoked action potentials [7, 17]: had no effect on WT visual cortical slices
AGS incidence, chronic dosing (Fmr1^−/y mice [8]; Fmr1^−/y mice): no apparent loss of efficacy
AGS incidence, acute dosing (Fmr1^−/y mice [8]; [18]): significant reduction in seizure incidence
AGS incidence, acute dosing (Fmr1^−/y mice [8]; wild-type mice, 30 mg/kg ip): had no effect on seizure incidence
effect of pretreatment on MK-801–induced hyperlocomotion (wild-type mice; 30 mg/kg ip): had no effect on the behavioral response to MK-801
effect on β-catenin (β-catenin): no effect on β-catenin
mGluR-dependent LTD ([9]; Fmr1^−/y hippocampal slices): blocked induction of LTD
mGluR-dependent LTD ([9]; wild-type hippocampal slices): blocked induction of LTD
basal protein synthesis (mouse hippocampal slices; [19]): reduced elevated protein synthesis
CDPPB (mGluR5)-stimulated protein synthesis (mouse hippocampal slices; wild-type hippocampal slices, 10 μM, CDPPB 10 μM): blocked the elevation in protein synthesis
basal protein synthesis (mouse hippocampal slices; wild-type mice): no effect on basal protein synthesis
inhibitory avoidance memory acquisition and extinction (Fmr1^−/y mice [12]): exhibited normal memory acquisition and extinction
APP phosphorylation (T668) in dorsal hippocampus ([4]; 30 mg/kg ip QD): reduced APP phosphorylation
CRMP2 phosphorylation (p-CRMP2) [13]: decrease of CRMP2 phosphorylation

SMILES: Cc1cccc(C#Cc2ccccc2)n1 [MPEP]
suppression of AGS after chronic dosing (tolerance) (Fmr1^−/y mice [1]): greatly reduced after chronic dosing

SMILES: O=C1NC(=O)C(c2ccccc2[N+](=O)[O-])=C1Nc1ccc(O)c(Cl)c1 [SB415286]
NMDAR-dependent LTD [3]: reliably inhibit LTD

time of peak brain concentration after injection [11]: 60 min
brain entry after in vivo dosing [11]: successfully entered the brain
SMILES: CC(C)(C)CC1=C2C(=NC3=C(C(=O)CC(C)(C)C3)[C@@]2(C)c2ccccc2)NN1 [BRD3731, (S)-4,7,7-trimethyl-3-neopentyl-4-phenyl-1,2,4,6,7,8-hexahydro-5H-pyrazolo[3,4-b]quinolin-5-one]
selectivity for GSK3β (GSK3β [5]; purified enzymes): about 10 fold
IC50 (GSK3β [5]): 15 nM
NMDAR-dependent LTD ex vivo after chronic dosing in vivo ([6]; 30 mg/kg ip daily for five days, slices 1 hour after last injection): inhibited NMDAR-dependent LTD
NMDAR-dependent LTD, acute application [6]: strongly inhibited LTD
number of evoked action potentials [7, 16]: did not alter activity
number of spontaneous action potentials [7, 16]: does not reduce spontaneous hyperactivity
number of evoked action potentials [7, 17]: did not alter activity
AGS incidence, chronic dosing (Fmr1^−/y mice [8]; Fmr1^−/y mice): has no effect on AGS incidence
AGS incidence, acute dosing (Fmr1^−/y mice [8]; [18]): no significant reduction in seizure activity
AGS incidence, acute dosing (Fmr1^−/y mice [8]; wild-type mice, 30 mg/kg ip): did not affect seizure incidence
effect on β-catenin (β-catenin): no effect on β-catenin
mGluR-dependent LTD ([9]; Fmr1^−/y hippocampal slices): but not BRD3731, blocked induction of LTD
mGluR-dependent LTD ([9]; wild-type hippocampal slices): but not BRD3731, blocked induction of LTD
basal protein synthesis (mouse hippocampal slices; [19]): had no effect
EC50 (GSK3β [10]): 3300 nM
EC50 (GSK3α [14]): > 20000 nM
APP phosphorylation (T668) in dorsal hippocampus ([4]; 30 mg/kg ip QD): reduced APP phosphorylation
IC50 (GSK3α [15]): 215 nM
CRMP2 phosphorylation (p-CRMP2) [13]: decrease of CRMP2 phosphorylation

SMILES: N#Cc1cccc(C(=O)Nc2cc(-c3ccccc3)nn2-c2ccccc2)c1 [CDPPB, 3-cyano-N-(1,3-diphenyl-1H-pyrazol-5-yl) benzamide, reference compound]
protein synthesis on mGluR5 stimulation (mouse hippocampal slices; wild-type hippocampal slices, 10 μM, versus vehicle): significantly increased protein synthesis

SMILES: O=C1Cc2c([nH]c3ccc(Br)cc23)-c2ccccc2N1 [kenpaullone]
NMDAR-dependent LTD [3]: reliably inhibit LTD

SMILES: Cc1nc(C#Cc2ccnc(Cl)c2)c(C)n1-c1ccc(OC(F)(F)F)cc1 [CTEP, 2-chloro-4-((2,5-dimethyl-1-(4-(trifluoromethoxy)phenyl)-1H-imidazol-4-yl)ethynyl) pyridine, reference compound]
AGS incidence, acute dosing (Fmr1^−/y mice [8]; Fmr1^−/y mice, 2 mg/kg ip): significantly reduced the incidence of AGS
AGS protection after chronic dosing (Fmr1^−/y mice [8]; Fmr1^−/y mice, three consecutive doses over 5 days, 2 mg/kg ip): protection was completely lost

SMILES: Cc1c[nH]c(-c2cnc(NCCNc3ccc(C#N)cn3)nc2-c2ccc(Cl)cc2Cl)n1 [CHIR99021]
NMDAR-dependent LTD [3]: reliably inhibit LTD

SMILES: Cc1nc(C#Cc2cccnc2)cs1 [MTEP, 3-[(2-methyl-1,3-thiazol-4-yl)ethynyl]-pyridine, reference compound]
effect of pretreatment on MK-801–induced hyperlocomotion (wild-type mice; 10 mg/kg ip): potentiated MK-801–induced hyperlocomotion

SMILES: CC1(C)CC(=O)C2=C(C1)N=C1NNC(C3CC3)=C1[C@]2(C)c1ccccc1 [BRD0320, (S)-3-cyclopropyl-4,7,7-trimethyl-4-phenyl-1,2,4,6,7,8-hexahydro-5H-pyrazolo[3,4-b]quinolin-5-one]
AGS incidence, acute dosing (Fmr1^−/y mice [8]; [18]): ameliorates AGS incidence
effect on β-catenin (β-catenin): increase in β-catenin
